Results: ChEMBL document CHEMBL2177094, “Structure dependence of long-chain [18F]fluorothia fatty acids as myocardial fatty acid oxidation probes” (J Med Chem, 2012)

Legend:
Bone = experiment: Drug uptake in overnight fasted Sprague-Dawley rat bone at 9 to 11 MBq, iv at 55 to 115 mins by microPET analysis; type: ADME, organism-based, Bone element; conditions: in vivo
How it was run: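 Overnight-fasted female Sprague-Dawley rats under isoflurane were scanned by microPET/CT after tail-vein tracer. Dynamic acquisition over the upper thorax ran for 50 min, then a static whole-body scan from 55–115 min p.i. 2–5 rats per tracer; preliminary, representative images.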

Muscle tissue [1] = experiment: Ratio of drug uptake in overnight fasted Sprague-Dawley rat muscle at 0.7 to 1.4 MBq, iv preincubated with POCA for 2 hrs before compound administration measured at 120 mins post treatment to drug uptake in overnight fasted Sprague-Dawley rat muscle at 0.7 to 1.4 MBq, iv at 120 mins; type: ADME, organism-based; conditions: in vivo
How it was run: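 Ratio of skeletal muscle uptake (% dose kg/g) 120 min after tail-vein tracer in rats given POCA 30 mg/kg i.p. 2 h beforehand to that in fasted control rats. Radioactivity was decay-corrected and normalized to tissue and body weight.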

Muscle tissue [2] = experiment: Biodistribution in overnight fasted Sprague-Dawley rat muscle pellet fraction at 0.7 to 1.4 MBq, iv preincubated with POCA for 2 hrs before compound administration measured at 120 mins post treatment by Folch-type extraction method; type: ADME, organism-based; conditions: in vivo
How it was run: (§1)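 Female Sprague-Dawley rats, fasted overnight, under isoflurane (3.5% induction, 1.5% maintenance). [18F] tracer in 0.5–1.0% BSA/saline was given by tail vein. POCA group: 30 mg/kg i.p. 120 min before tracer. About 0.5 g tissue was homogenized and sonicated in chloroform/methanol (2:1) at 0 °C, then 40% urea and 5% H2SO4 were added and spun 10 min at 1,800 g. Aqueous, organic and pellet fractions were counted as % of total.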

Liver = experiment: Biodistribution in overnight fasted Sprague-Dawley rat liver organic fraction at 0.7 to 1.4 MBq, iv preincubated with POCA for 2 hrs before compound administration measured at 120 mins post treatment by Folch-type extraction method; type: ADME, organism-based; conditions: in vivo; how it was run: as §1
Muscle tissue [3] = experiment: Biodistribution in overnight fasted Sprague-Dawley rat muscle organic fraction at 0.7 to 1.4 MBq, iv at 120 mins by Folch-type extraction method; type: ADME, organism-based; conditions: in vivo, 2 h; how it was run: as §1
Heart [4] = experiment: Biodistribution in overnight fasted Sprague-Dawley rat heart aqueous fraction at 0.7 to 1.4 MBq, iv preincubated with POCA for 2 hrs before compound administration measured at 30 mins post treatment by Folch-type extraction method; type: ADME, organism-based; conditions: in vivo, 0.5 h; how it was run: as §1
Heart [5] = experiment: Biodistribution in overnight fasted Sprague-Dawley rat heart aqueous fraction at 0.7 to 1.4 MBq, iv at 30 mins by Folch-type extraction method; type: ADME, organism-based; conditions: in vivo, 0.5 h; how it was run: as §1
Brain [6] = experiment: Drug uptake in overnight fasted Sprague-Dawley rat brain at 0.7 to 1.4 MBq, iv preincubated with POCA for 2 hrs before compound administration measured at 120 mins post treatment; type: ADME, organism-based; conditions: in vivo
How it was run: (§2)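 Overnight-fasted female Sprague-Dawley rats under isoflurane received the [18F] tracer in 0.5–1.0% BSA/saline by tail vein. POCA group: 30 mg/kg i.p. 2 h before tracer. Tissues were excised at 30 or 120 min, weighed and gamma-counted with decay correction. Uptake = % dose kg/g, i.e. CPM tissue × body wt (kg) × 100 / (tissue wt (g) × CPM dose). n = 5–6.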

Heart [7] = experiment: Drug uptake in overnight fasted Sprague-Dawley rat heart at 0.7 to 1.4 MBq, iv preincubated with POCA for 2 hrs before compound administration measured at 120 mins post treatment; type: ADME, organism-based; conditions: in vivo
How it was run: (§3)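 Female rats fasted overnight, under isoflurane (3.5% induction, 1.5% maintenance). 18F-labelled tracer formulated in 0.5–1.0% BSA/saline, injected via tail vein. Tissues harvested at 30 or 120 min, weighed, gamma-counted, decay-corrected. Uptake expressed as % dose kg/g, i.e. tissue CPM × body wt (kg) × 100 / (tissue wt (g) × dose CPM). POCA groups received 30 mg/kg i.p. 2 h before tracer. n = 5–6.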

Muscle tissue [8] = experiment: Drug uptake in overnight fasted Sprague-Dawley rat muscle at 0.7 to 1.4 MBq, iv at 120 mins; type: ADME, organism-based; conditions: in vivo, 2 h; how it was run: as §3
Brain [9] = experiment: Drug uptake in overnight fasted Sprague-Dawley rat brain at 0.7 to 1.4 MBq, iv at 120 mins; type: ADME, organism-based; conditions: in vivo, 2 h; how it was run: as §2
Brain [10] = experiment: Drug uptake in overnight fasted Sprague-Dawley rat brain at 0.7 to 1.4 MBq, iv at 30 mins; type: ADME, organism-based; conditions: in vivo, 0.5 h; how it was run: as §2
Heart [11] = experiment: Ratio of drug uptake in overnight fasted Sprague-Dawley rat heart at 0.7 to 1.4 MBq, iv at 30 mins to drug uptake in overnight fasted Sprague-Dawley rat heart at 0.7 to 1.4 MBq, iv preincubated with POCA for 2 hrs before compound administration measured at 30 mins post treatment; type: ADME, organism-based; conditions: in vivo, 0.5 h
How it was run: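 Ratio of heart uptake (% dose kg/g) 30 min after tail-vein tracer in fasted control rats to that in rats given POCA 30 mg/kg i.p. 2 h before tracer. Tissue radioactivity was decay-corrected and weight-normalized.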

Heart [12] = experiment: Metabolic stability in overnight fasted Sprague-Dawley rat heart at 9 to 11 MBq, iv measured at 55 to 115 mins by microPET analysis; type: ADME, organism-based; conditions: in vivo

O=C(O)CCCCSCCCCCCCCCCCC[18F]
Drug uptake (Bone): Active | Ratio (Muscle tissue [1]): 2.2 | Drug uptake (Muscle tissue [2]): 31.41% | Drug uptake (Liver): 64.78% | Drug uptake (Muscle tissue [3]): 39.74% | Drug uptake (Heart [4]): 3.84% | Drug uptake (Heart [5]): 4.02% | Drug uptake (Brain [6]): 0.0519 %IDKg/g | Drug uptake (Heart [7]): 0.2288 %IDKg/g | Drug uptake (Muscle tissue [8]): 0.0263 %IDKg/g | Drug uptake (Brain [9]): 0.022 %IDKg/g | Drug uptake (Brain [10]): 0.033 %IDKg/g

O=C(O)CCSCCCCCCCCCCCCCC[18F]
Drug uptake (Bone): Active | Ratio (Heart [11]): 1.7 | Drug uptake (Muscle tissue [2]): 32.62% | Drug uptake (Liver): 67.69% | Drug uptake (Muscle tissue [3]): 48.9% | Drug uptake (Heart [4]): 7.73% | Drug uptake (Heart [5]): 3.97% | Drug uptake (Brain [6]): 0.031 %IDKg/g | Drug uptake (Heart [7]): 0.1025 %IDKg/g | Drug uptake (Muscle tissue [8]): 0.0181 %IDKg/g | Drug uptake (Brain [9]): 0.0143 %IDKg/g | Drug uptake (Brain [10]): 0.02 %IDKg/g

O=C(O)CCSCCCCCCCCCCCC[18F]
Drug uptake (Bone): Active | Ratio (Muscle tissue [1]): 2.7 | Drug uptake (Muscle tissue [2]): 32.69% | Drug uptake (Liver): 50% | Drug uptake (Muscle tissue [3]): 34% | Drug uptake (Heart [4]): 15.28% | Drug uptake (Heart [5]): 2.63% | Drug uptake (Brain [6]): 0.0578 %IDKg/g | Drug uptake (Heart [7]): 0.1042 %IDKg/g | Drug uptake (Muscle tissue [8]): 0.0109 %IDKg/g | Drug uptake (Brain [9]): 0.0154 %IDKg/g | Drug uptake (Brain [10]): 0.067 %IDKg/g

O=C(O)CCSCCCC/C=C\CCCCCCCC[18F]
Drug uptake (Bone): Active | Stability (Heart [12]): Stable | Drug uptake (Muscle tissue [2]): 35.36% | Drug uptake (Liver): 68.06% | Drug uptake (Muscle tissue [3]): 21.98% | Drug uptake (Heart [4]): 10.15% | Drug uptake (Heart [5]): 2.86% | Drug uptake (Brain [6]): 0.0206 %IDKg/g | Drug uptake (Heart [7]): 0.076 %IDKg/g | Drug uptake (Muscle tissue [8]): 0.0171 %IDKg/g | Drug uptake (Brain [9]): 0.0215 %IDKg/g | Drug uptake (Brain [10]): 0.0206 %IDKg/g
